# Fibroblast inh = blocks proliferation of human lung fibroblasts | LL 47 human lung fibroblast viability, ATP luminescence; stronger effect = lower value | viability, % at 10 µM | 85,000 tested, 1.1% active;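 active = viability at or below 50% in the single dose screen; inactive = viability above 50%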;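 also: compound exposure lasted 72 h before the ATP readout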
#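 Material: human lung fibroblast line LL 47, low passage; Evaluation: viability percentage against median untreated-cell control; Buffer or medium: 15% FBS in IMEM; Incubation: 72 h compound exposure at 37 °C after overnight plating; Dosing: 0.1% DMSO in all compound wells; Measured by: CellTiter-Glo luminescence.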
# HCT116 PTEN-null = suppresses growth of cells with PTEN deletion; HCT116 PTEN-null viability, CellTiter-Glo, 60 h; stronger effect = lower value; viability, % at 10 µM; 140,000 tested, 1.2% active;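 active = viability at or below a set limit, 4 SD under the median of all tested compounds, cut at about 3.7% in these data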;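 also: PTEN knockout HCT116 line with beta catenin targeted HCT116 as companion control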
# H69AR growth 86K = blocks growth of human H69AR lung tumor cells | H69AR lung tumor viability, ATP luminescence, 72 h; stronger effect = lower value | viability, % at 10 µM | 85,000 tested, 6% active | AID 598;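 active = viability at or below 40%; inactive = viability above 40%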;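 also: multidrug resistant small cell line overexpressing MRP-1 efflux transporter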
# HCT116 bCat-KO = beta-catenin-lacking colon tumor cell growth suppression | 140,000 tested, 1.5% active | viability, % at 10 µM | HCT116 beta-catenin knockout viability, CellTiter-Glo, 60 h; stronger effect = lower value | AID 818;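 active = viability at or under a set limit, the compound median less 4 SD, cut at about 6% in these data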
# HUVEC inhibit = inhibitors of human endothelial cell proliferation. HUVEC proliferation, CellTiter-Glo luminescence, 72 h; stronger effect = lower value. viability, % at 10 µM (by protocol). 86,000 tested, 1.1% active;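 active = viability at or below 30%; inactive = viability above 30%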
# Numbers stand for hits; . = inactive; / = no result given. The sample as a whole holds a higher share of hits than the screen did.
SMILES,Fibroblast inh,HCT116 PTEN-null,H69AR growth 86K,HCT116 bCat-KO,HUVEC inhibit
COc1ccc(-c2c(-c3ccc(O)cc3O)n[nH]c2C)cc1OC,.,.,21,.,.
O=C(Nc1ccccn1)c1c(O)c2cccc3c2n(c1=O)CCC3,.,.,34.9,.,.
CCOC(=O)CSCC(=O)Nc1c(C(=O)C2CC2)oc2ccccc12,.,.,.,.,.
O=S(=O)(/N=C(\Sc1ccc(Cl)cc1)c1ccccc1)c1ccccc1,.,.,38.7,.,.
CSc1nc2sc3c(c2c2nncn12)CCC3,.,.,.,.,.
CCOc1nc(Nc2ccc(OC)cc2)nc(OCC)n1,.,.,.,.,.
OC1(c2cccc(C(F)(F)F)c2)CCN(c2ncnc3c2[nH]c2ccc(F)cc23)CC1,.,2.6,2.4,.,6.4
COc1ccc(C2c3c(oc4ccccc4c3=O)C(=O)N2CCN2CCOCC2)cc1OC (stereo not drawn),.,/,.,/,.
NC(=O)c1oc2ccccc2c1NC(=O)c1nc2ccccc2s1,.,.,.,.,.
CCOC(=O)CSc1n[nH]c(NC(=O)c2cccc(C(F)(F)F)c2)n1,/,.,/,.,/
COc1ccc(-n2cc(-c3ccccc3)c3c(N4CCN(CCO)CC4)ncnc32)cc1,.,.,.,.,30
O=C(CSc1nnc(-c2ccccc2)o1)NC1CCS(=O)(=O)C1 (stereo not drawn),/,.,/,.,/
O=[N+]([O-])c1ccc(Cl)cc1Sc1nc2ccccc2o1,.,.,24.8,.,.
CCN(CC)S(=O)(=O)c1ccc(-c2nnc(SCC(=O)N3CCOCC3)o2)cc1,.,.,.,.,.
COc1ccccc1NC(=O)N(Cc1ccc2c(c1)OCO2)Cc1nc2ccccc2c(=O)[nH]1,.,.,9.4,.,.
COC(=O)CNC(=O)CN1C(=O)N(c2ccc(Cl)cc2)C(N(O)C(=O)Nc2ccc(Cl)cc2)C1(C)C (stereo not drawn),.,.,.,.,.
Cc1ccc(Cl)cc1NC(=O)CSC(N)=O,.,.,7.6,.,.
CC(=O)c1c(C)[nH]c(C(=O)CSc2nnc(-c3ccccc3)n2Cc2ccc3c(c2)OCO3)c1C,.,.,20,.,13
Cc1cc(SCC(=O)N/N=C/c2ccc(O)cc2O)c(C)cc1Br,37,.,26,.,.
Cc1ccc2oc(=O)c3cnn(CC(=O)N4CCN(c5ccccc5)CC4)c3c2c1,.,.,.,.,.
COc1ccc(-c2n[nH]c(C)c2-c2cc(OC)ccc2O)cc1,.,.,.,.,.
c1ccc2c(CSCCc3ccncc3)cccc2c1,.,.,34,.,.
Cc1ccc(Oc2ccccc2/C=C2\SC(=O)N(C)C2=O)cc1,/,.,/,.,/
O=S(=O)(Nc1cccc2c1CCCC2)c1ccc(Cl)cc1,/,.,/,.,/
O=C(Nc1ccc(Cl)cc1C(=O)Nc1ccncc1)c1ccco1,.,.,36,.,.
SMILES,Fibroblast inh,HCT116 PTEN-null,H69AR growth 86K,HCT116 bCat-KO,HUVEC inhibit
COc1ccc(/C(O)=C/c2nc3ccc(C(=O)NCCc4cccc(C)c4)cc3[nH]c2=O)cc1OC,/,1.5,/,2.0,/
COc1ccc(OC)c2c(C)cc(NCCN3CCOCC3)nc12,/,.,.,.,.
COc1ccccc1-c1cc(-c2ccccc2)nc(SC(C(N)=O)c2ccccc2)c1C#N (stereo not drawn),/,3.5,/,.,/
CC(C)CNC(=S)NC(=O)c1ccc(F)cc1,/,.,/,.,/
CCOc1cccc(/C=N/Nc2ccc(S(=O)(=O)N(CC)CC)cn2)c1O,/,2.8,/,3.8,/
CCN(CC)c1ccc2c(c1)oc(=O)c1c(Cl)cc(=O)oc12,11,2.0,1.9,3.0,.
COc1ccc2nc(Nc3nc(CSc4nc5ccccc5[nH]4)cc(=O)[nH]3)nc(C)c2c1,/,.,/,6.1,/
COc1ccc(OC)c(NC(=S)N2CCC(C(O)(c3ccccc3)c3ccccc3)CC2)c1,/,.,/,.,/
NC(=S)N/N=C/c1ccccc1OCCSc1ccc(Cl)cc1,/,.,/,.,/
CCOC(=O)c1c(C)[nH]c(C(=O)CSc2nnc(-c3cccs3)n2Cc2ccccc2)c1C,.,.,4.9,.,.
Cc1cc(NC(=O)CSc2nc3ccccc3c(=O)n2C2CCCC2)no1,.,.,29,.,.
Cc1nc2cc(N3CCOCC3)c(NC(=O)C3CC3)cc2c(=O)n1Cc1ccccc1,.,/,.,/,.
CC1CCC(C(=O)c2c(O)c3ccccc3oc2=O)CC1 (stereo not drawn),.,.,.,.,13
Cc1ccc(Oc2ccc(-c3nc(N)nc(N)n3)cc2)cc1C,.,.,.,.,.
Clc1cccc(/C=N/Nc2ncnc3ccccc23)c1,/,.,/,2.8,/
COc1ccc(-c2nnc(SCC(=O)N3CCN(c4ccccc4)CC3)o2)cc1OC,.,.,14.3,.,.
Cc1ccc(-c2nc3ccccc3s2)cc1S(=O)(=O)N1CCCC1,.,.,32.4,.,.
COc1ccc(OC)c(C2C(C(=O)c3ccco3)=C(O)C(=O)N2CCCN2CCOCC2)c1 (stereo not drawn),.,/,.,/,.
CCOc1ccc(-c2nnn(CC(=O)Nc3ccccc3OC)n2)cc1OCC,.,.,11,.,.
COc1ccc(-c2nn3c(-c4ccc(F)cc4)nnc3s2)cc1,.,.,.,.,.
N=C1C(c2nc(-c3ccc(Cl)cc3)cs2)=C(O)CN1CCCN1CCOCC1,.,.,.,.,10.0
Cc1cc(NC(=O)c2ccc3c(c2)C(=O)N(CCC(C)C)C3=O)no1,.,.,39.9,.,.
NN1C(=O)c2cccc3c(C(=O)O)ccc(c23)C1=O,/,.,/,.,/
CCOc1ccc(NS(=O)(=O)c2ccc(OCC)c3ncccc23)cc1,.,.,16,.,.
O=C(Oc1c(Cl)cc(Cl)c2cccnc12)N1CCCCC1,.,.,.,.,.
SMILES,Fibroblast inh,HCT116 PTEN-null,H69AR growth 86K,HCT116 bCat-KO,HUVEC inhibit
Cc1ccc2nc(-c3ccccn3)cc(C(=O)N3CCN(c4ncccn4)CC3)c2c1,.,.,.,.,.
COc1ccc(CN2C(=O)c3ccccc3C2=O)cc1C(=O)OCC(=O)NC1CCCCC1,/,.,/,.,/
CCCOc1ccc(OC(=O)c2ccc(Br)o2)cc1,.,.,.,.,.
O=c1[nH][nH]c(-c2ccccc2O)c1C(C[N+](=O)[O-])c1ccc(Br)cc1 (stereo not drawn),/,1.6,/,4.2,/
C/C(NCCN1CCOCC1)=C(\C#N)C(N)=O,.,.,.,.,.
O=C(NCc1cccnc1)NC1(C(F)(F)F)Oc2ccccc2O1,.,.,28,.,.
CC(C)CCNC(=O)c1cnn2c(C(F)(F)F)cc(-c3ccco3)nc12,.,.,.,.,.
O=[N+]([O-])c1ccc(/C=N/n2c(CO)nc3ccccc32)s1,/,.,/,.,/
CCOC(=O)CSc1nc2sc3c(c2c(=O)[nH]1)CC(C)(CC)OC3 (stereo not drawn),.,.,.,.,.
CC(=O)Nc1ccccc1-c1nc2ccccc2nc1OCC(=O)c1ccc(Cl)cc1,/,.,/,.,/
CCOC(=O)c1c(C)n(C)c2cc(Br)c(C)cc12,.,.,.,.,.
CC(=O)c1cccc(NC(=O)C23CC4CC(C2)CC(n2cncn2)(C4)C3)c1,/,.,/,.,/
Cc1nc2cc(N3CCCCC3)c(NC(=O)c3ccncc3)cc2c(=O)n1Cc1ccccc1,/,.,/,4.4,/
COc1cccc(C2c3c(oc4ccc(Cl)cc4c3=O)C(=O)N2c2cc(C)on2)c1OC (stereo not drawn),.,.,6.6,2.8,.
